Data published in ChEMBL document CHEMBL1121417, “[1-beta-Mercapto-beta,beta-cyclopentamethylenepropionic acid),2-(O-methyl)tyrosine ]argine-vasopressin and [1-beta-mercapto-beta,beta-cyclopentamethylenepropionic acid)]argine-vasopressine, two highly potent antagonists of the vasopressor response to arginine-vasopressin” (J Med Chem, 1980).
Starred links: 1 amine or outer side, 2 acyl side, 3 side chain; linkers in the order of their positions; H or OH if unused. Positions of bridges follow the written chain, without caps; N, C: chain ends. Non-standard residues stand in square brackets, D forms with d. Residues, ends and D or L forms follow the SMILES beside them. X1 = O=C(CC1(S[*:2])CCCCC1)[*:1]; X2 = CC(C)(CC(=O)[*:1])S[*:2]; Mpa = O=C(O)CCS

Columns and labels:
Rattus norvegicus [1] = assay: Tested for intravenous antidiuretic activity in rats; type: functional, Urine; parameters: unit: U/mg
Procedure, shortened: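 Intravenous antidiuretic assay in rats under ethanol anesthesia. Agonistic activity is expressed in units per milligram.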

Rattus norvegicus [2] = species on record: Rattus norvegicus; assay: Tested for […] anti-oxytocic effect in the absence of Mg2+ in rats; type: functional, organism-based; conditions: for Kb: Rattus norvegicus, read-out: pA2 (converted)
Procedure, shortened: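 Isolated rat uterus in vitro in a medium without Mg2+. Antagonism is expressed as pA2 by the Schild method, computed per assay group, with mean ± SE and the number of assays.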

Rattus norvegicus [3] = assay: Tested for intravenous anti-vasopressor pA2 effect in rats; type: functional, organism-based; conditions: for Kb: Rattus norvegicus, read-out: pA2 (converted)
Procedure, shortened: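 Vasopressor assay in rats pretreated with phenoxybenzamine under urethane anesthesia, using intravenous injections. The pA2 is derived by the Schild method for each assay group and reported as mean ± SE, with the number of assays given.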

Rattus norvegicus [4] = assay: Tested for intravenous anti-vasopressor pA2 effect in rats; agonist at concentration of 4 units/mg; conditions: filed as agonist
Rattus norvegicus [5] = assay: Tested for intravenous anti-oxytocic effect in in vivo in rats; type: functional, organism-based; conditions: read-out: pA2 (converted)
Procedure, shortened: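 Rat uterus in situ; antagonism expressed as pA2 by the Schild method, calculated for each assay group and reported as mean ± SE, with the number of assays given.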

Rattus norvegicus [6] = assay: Tested for intravenous anti-oxytocic effect in the presence of Mg2+ in rats; type: functional, organism-based; conditions: read-out: pA2 (converted)
Rattus norvegicus [7] = assay: Tested for intravenous anti-oxytocic effect in the absence of Mg2+ in rats; agonist at concentration of 47 units/kg; type: functional, organism-based; conditions: filed as agonist
Rattus norvegicus [8] = assay: Tested for intravenous anti-vasopressor pA2 effect in rats; agonist at concentration of 346 units/kg; type: functional, organism-based; conditions: filed as agonist, in the assay text read “346 units/mg” for “346 units/kg”
Procedure, shortened: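 Vasopressor assay in rats anesthetized with urethane and pretreated with phenoxybenzamine, with intravenous injections. Antagonism is expressed as pA2, calculated by Schild's method for each assay group and reported as mean ± SE, with the number of assays given.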

Rattus norvegicus [9] = assay: Tested for intravenous anti-oxytocic effect in the absence of Mg2+ in rats; agonist at concentration of 8 units/kg; type: functional, organism-based; conditions: filed as agonist

| Structure (SMILES) | Antidiuretic activity (Rattus norvegicus [1]) | Kb (Rattus norvegicus [2]) | Kb (Rattus norvegicus [3]) | other results |
| --- | --- | --- | --- | --- |
| NC(=O)CC[C@@H]1NC(=O)[C@H](Cc2ccccc2)NC(=O)[C@H](Cc2ccc(O)cc2)NC(=O)CC2(CCCCC2)SSC[C@@H](C(=O)N2CCC[C@H]2C(=O)N[C@@H](CCCN=C(N)N)C(=O)NCC(N)=O)NC(=O)[C@H](CC(N)=O)NC1=O (YFQNCPRG-NH2; linker N-5 via X1) [listing 1 of 2 here] | 0.033 | – | – | – |
| CC(C)[C@@H]1NC(=O)[C@H](Cc2ccccc2)NC(=O)[C@H](Cc2ccc(O)cc2)NC(=O)CC(C)(C)SSC[C@@H](C(=O)N2CCC[C@H]2C(=O)N[C@H](CCCN=C(N)N)C(=O)NCC(N)=O)NC(=O)[C@H](CC(N)=O)NC1=O (YFVNCP[dR]G-NH2; linker N-5 via X2) [listing 1 of 2 here] | 123 | – | – | – |
| CC(C)[C@@H]1NC(=O)[C@H](Cc2ccccc2)NC(=O)[C@H](Cc2ccc(O)cc2)NC(=O)CC2(CCCCC2)SSC[C@@H](C(=O)N2CCC[C@H]2C(=O)N[C@H](CCCN=C(N)N)C(=O)NCC(N)=O)NC(=O)[C@H](CC(N)=O)NC1=O (YFVNCP[dR]G-NH2; linker N-5 via X1) [listing 1 of 2 here] | 0.1 | – | – | – |
| CC1(C)CC(=O)N[C@@H](Cc2ccc(O)cc2)C(=O)N[C@@H](Cc2ccccc2)C(=O)N[C@@H](CCC(N)=O)C(=O)N[C@@H](CC(N)=O)C(=O)N[C@H](C(=O)N2CCC[C@H]2C(=O)N[C@@H](CCCN=C(N)N)C(=O)NCC(N)=O)CSS1 (YFQNCPRG-NH2; linker N-5 via X2) [listing 1 of 2 here] | – | 117 nM | 35.5 nM | – |
| COc1ccc(C[C@@H]2NC(=O)CCSSC[C@@H](C(=O)N3CCC[C@H]3C(=O)N[C@@H](CCCN=C(N)N)C(=O)NCC(N)=O)NC(=O)[C@H](CC(N)=O)NC(=O)[C@H](CCC(N)=O)NC(=O)[C@H](Cc3ccccc3)NC2=O)cc1 [listing 1 of 2 here] | – | 38.9 nM | – | – |
| COc1ccc(C[C@@H]2NC(=O)CCSSC[C@H](C(=O)N3CCC[C@H]3C(=O)N[C@@H](CCCN=C(N)N)C(=O)NCC(N)=O)NC(=O)[C@H](CC(N)=O)NC(=O)[C@H](CCC(N)=O)NC(=O)[C@H](Cc3ccccc3)NC2=O)cc1 | – | – | – | pA2 (Rattus norvegicus [4]): agonist at concentration of 4 units/kg |
| NC(=O)CC[C@@H]1NC(=O)[C@H](Cc2ccccc2)NC(=O)[C@H](Cc2ccc(O)cc2)NC(=O)CC2(CCCCC2)SSC[C@@H](C(=O)N2CCC[C@H]2C(=O)N[C@@H](CCCN=C(N)N)C(=O)NCC(N)=O)NC(=O)[C@H](CC(N)=O)NC1=O (YFQNCPRG-NH2; linker N-5 via X1) [listing 2 of 2 here] | – | – | 4.47 nM | Kb (Rattus norvegicus [5]): 162 nM; Kb (Rattus norvegicus [6]): 64.6 nM |
| N=C(N)NCCC[C@@H](NC(=O)[C@@H]1CCCN1C(=O)[C@@H]1CSSCCC(=O)N[C@@H](Cc2ccc(O)cc2)C(=O)N[C@@H](Cc2ccccc2)C(=O)N[C@@H](CCC(N)=O)C(=O)N[C@@H](CC(N)=O)C(=O)N1)C(=O)NCC(N)=O [DESMOPRESSIN] | 1745 | – | – | pA2 (Rattus norvegicus [7]): Agonist; pA2 (Rattus norvegicus [8]): Agonist |
| CC(C)[C@@H]1NC(=O)[C@H](Cc2ccccc2)NC(=O)[C@H](Cc2ccc(O)cc2)NC(=O)CC2(CCCCC2)SSC[C@@H](C(=O)N2CCC[C@H]2C(=O)N[C@H](CCCN=C(N)N)C(=O)NCC(N)=O)NC(=O)[C@H](CC(N)=O)NC1=O (YFVNCP[dR]G-NH2; linker N-5 via X1) [listing 2 of 2 here] | – | 240 nM | 20.9 nM | – |
| CC(C)[C@@H]1NC(=O)[C@H](Cc2ccccc2)NC(=O)[C@H](Cc2ccc(O)cc2)NC(=O)CC(C)(C)SSC[C@@H](C(=O)N2CCC[C@H]2C(=O)N[C@H](CCCN=C(N)N)C(=O)NCC(N)=O)NC(=O)[C@H](CC(N)=O)NC1=O (YFVNCP[dR]G-NH2; linker N-5 via X2) [listing 2 of 2 here] | – | 58.9 nM | 15.1 nM | – |
| CC(C)[C@@H]1NC(=O)[C@H](Cc2ccccc2)NC(=O)[C@H](Cc2ccc(O)cc2)NC(=O)CCSSC[C@@H](C(=O)N2CCC[C@H]2C(=O)N[C@H](CCCNC(=N)N)C(=O)NCC(N)=O)NC(=O)[C@H](CC(N)=O)NC1=O ([Mpa]YFVNCP[dR]G-NH2; disulfide 1-6) | 1230 | – | 93.3 nM | pA2 (Rattus norvegicus [9]): agonist at concentration of 8 units/kg |
| COc1ccc(C[C@@H]2NC(=O)CC(C)(C)SSC[C@@H](C(=O)N3CCC[C@H]3C(=O)N[C@@H](CCCN=C(N)N)C(=O)NCC(N)=O)NC(=O)[C@H](CC(N)=O)NC(=O)[C@H](CCC(N)=O)NC(=O)[C@H](Cc3ccccc3)NC2=O)cc1 (Y(Me)FQNCPRG-NH2; linker N-5 via X2) [listing 1 of 2 here] | 3.5 | – | – | – |
| COc1ccc(C[C@@H]2NC(=O)CCSSC[C@@H](C(=O)N3CCC[C@H]3C(=O)N[C@@H](CCCN=C(N)N)C(=O)NCC(N)=O)NC(=O)[C@H](CC(N)=O)NC(=O)[C@H](CCC(N)=O)NC(=O)[C@H](Cc3ccccc3)NC2=O)cc1 [listing 2 of 2 here] | 830 | – | – | – |
| COc1ccc(C[C@@H]2NC(=O)CC(C)(C)SSC[C@@H](C(=O)N3CCC[C@H]3C(=O)N[C@@H](CCCN=C(N)N)C(=O)NCC(N)=O)NC(=O)[C@H](CC(N)=O)NC(=O)[C@H](CCC(N)=O)NC(=O)[C@H](Cc3ccccc3)NC2=O)cc1 (Y(Me)FQNCPRG-NH2; linker N-5 via X2) [listing 2 of 2 here] | – | 24.5 nM | 20.4 nM | – |
| COc1ccc(C[C@@H]2NC(=O)CC3(CCCCC3)SSC[C@@H](C(=O)N3CCC[C@H]3C(=O)N[C@@H](CCCN=C(N)N)C(=O)NCC(N)=O)NC(=O)[C@H](CC(N)=O)NC(=O)[C@H](CCC(N)=O)NC(=O)[C@H](Cc3ccccc3)NC2=O)cc1 (Y(Me)FQNCPRG-NH2; linker N-5 via X1) | 0.31 | 7.41 nM | 2.4 nM | Kb (Rattus norvegicus [5]): 240 nM; pA2 (Rattus norvegicus [2]): 8.13; Kb (Rattus norvegicus [6]): 57.5 nM; pA2 (Rattus norvegicus [3]): 8.67 |
| CC1(C)CC(=O)N[C@@H](Cc2ccc(O)cc2)C(=O)N[C@@H](Cc2ccccc2)C(=O)N[C@@H](CCC(N)=O)C(=O)N[C@@H](CC(N)=O)C(=O)N[C@H](C(=O)N2CCC[C@H]2C(=O)N[C@@H](CCCN=C(N)N)C(=O)NCC(N)=O)CSS1 (YFQNCPRG-NH2; linker N-5 via X2) [listing 2 of 2 here] | 42 | – | – | – |
